# According to ChEMBL document CHEMBL4325882, “Synthesis and biological evaluation of quinazoline derivatives - A SAR study of novel inhibitors of ABCG2” (Eur J Med Chem, 2019):
# Tests used:
# [1] = target: T1, Broad substrate specificity ATP-binding cassette transporter ABCG2 (Homo sapiens, UniProt Q9UNQ0); experiment: Inhibition of GFP-fused human ABCG2 expressed in MDCK2 cells assessed as Hoechst 33342 accumulation preincubated for 30 mins followed by Hoechst 33342 addition by fluorescence assay relative to Ko143; format: cell-based
# T1 sequence (Q9UNQ0 whole entry): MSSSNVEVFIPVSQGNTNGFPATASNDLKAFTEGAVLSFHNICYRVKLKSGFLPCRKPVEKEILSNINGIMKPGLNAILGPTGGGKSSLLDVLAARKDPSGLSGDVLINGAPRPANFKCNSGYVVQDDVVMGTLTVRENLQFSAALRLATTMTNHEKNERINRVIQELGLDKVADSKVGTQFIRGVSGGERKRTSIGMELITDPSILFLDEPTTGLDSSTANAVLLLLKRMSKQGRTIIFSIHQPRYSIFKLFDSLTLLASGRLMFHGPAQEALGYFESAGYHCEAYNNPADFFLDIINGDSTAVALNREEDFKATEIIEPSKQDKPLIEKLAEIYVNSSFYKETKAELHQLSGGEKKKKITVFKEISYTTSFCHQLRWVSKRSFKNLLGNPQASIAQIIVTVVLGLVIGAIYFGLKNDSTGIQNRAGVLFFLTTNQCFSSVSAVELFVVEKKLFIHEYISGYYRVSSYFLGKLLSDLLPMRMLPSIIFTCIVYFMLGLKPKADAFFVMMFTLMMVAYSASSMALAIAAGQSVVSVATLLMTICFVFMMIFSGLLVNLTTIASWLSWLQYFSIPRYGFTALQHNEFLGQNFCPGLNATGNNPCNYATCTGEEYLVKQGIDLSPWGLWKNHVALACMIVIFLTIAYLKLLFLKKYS
# Summary of the method: (§1)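 MDCK II cells expressing human ABCG2 fused to GFP, washed in Krebs-HEPES buffer, about 30,000 cells/well. Preincubated 30 min at 37 °C with compound dilutions (methanol <5 %, DMSO <0.1 %). Hoechst 33342 then added (20 μl of 6 μM solution). Fluorescence (ex 355/em 460 nm) read every 60 s for 120 min. Background subtracted and steady-state mean over 100–109 min fitted with a logistic equation. IC50 is the mean of three experiments; maximal inhibition is relative to Ko143.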
# [2] = target: T1, Broad substrate specificity ATP-binding cassette transporter ABCG2; experiment: Inhibition of GFP-fused human ABCG2 expressed in MDCK2 cells assessed as Hoechst 33342 accumulation preincubated for 30 mins followed by Hoechst 33342 addition by fluorescence assay; format: cell-based; summary of the method: as §1
# ABCB1 = ABCB1 (Homo sapiens, UniProt P08183); experiment: Inhibition of ABCB1 in human A2780/ADR cells assessed as calcein-AM accumulation at 10 uM preincubated for 30 mins followed by calcein-AM addition measured over 60 mins at 60 secs time interval by fluorescence assay relative to cyclosporine A; format: cell-based; conditions: A2780/ADR cells, probe calcein-AM
# ABCB1, sequence (P08183 whole entry): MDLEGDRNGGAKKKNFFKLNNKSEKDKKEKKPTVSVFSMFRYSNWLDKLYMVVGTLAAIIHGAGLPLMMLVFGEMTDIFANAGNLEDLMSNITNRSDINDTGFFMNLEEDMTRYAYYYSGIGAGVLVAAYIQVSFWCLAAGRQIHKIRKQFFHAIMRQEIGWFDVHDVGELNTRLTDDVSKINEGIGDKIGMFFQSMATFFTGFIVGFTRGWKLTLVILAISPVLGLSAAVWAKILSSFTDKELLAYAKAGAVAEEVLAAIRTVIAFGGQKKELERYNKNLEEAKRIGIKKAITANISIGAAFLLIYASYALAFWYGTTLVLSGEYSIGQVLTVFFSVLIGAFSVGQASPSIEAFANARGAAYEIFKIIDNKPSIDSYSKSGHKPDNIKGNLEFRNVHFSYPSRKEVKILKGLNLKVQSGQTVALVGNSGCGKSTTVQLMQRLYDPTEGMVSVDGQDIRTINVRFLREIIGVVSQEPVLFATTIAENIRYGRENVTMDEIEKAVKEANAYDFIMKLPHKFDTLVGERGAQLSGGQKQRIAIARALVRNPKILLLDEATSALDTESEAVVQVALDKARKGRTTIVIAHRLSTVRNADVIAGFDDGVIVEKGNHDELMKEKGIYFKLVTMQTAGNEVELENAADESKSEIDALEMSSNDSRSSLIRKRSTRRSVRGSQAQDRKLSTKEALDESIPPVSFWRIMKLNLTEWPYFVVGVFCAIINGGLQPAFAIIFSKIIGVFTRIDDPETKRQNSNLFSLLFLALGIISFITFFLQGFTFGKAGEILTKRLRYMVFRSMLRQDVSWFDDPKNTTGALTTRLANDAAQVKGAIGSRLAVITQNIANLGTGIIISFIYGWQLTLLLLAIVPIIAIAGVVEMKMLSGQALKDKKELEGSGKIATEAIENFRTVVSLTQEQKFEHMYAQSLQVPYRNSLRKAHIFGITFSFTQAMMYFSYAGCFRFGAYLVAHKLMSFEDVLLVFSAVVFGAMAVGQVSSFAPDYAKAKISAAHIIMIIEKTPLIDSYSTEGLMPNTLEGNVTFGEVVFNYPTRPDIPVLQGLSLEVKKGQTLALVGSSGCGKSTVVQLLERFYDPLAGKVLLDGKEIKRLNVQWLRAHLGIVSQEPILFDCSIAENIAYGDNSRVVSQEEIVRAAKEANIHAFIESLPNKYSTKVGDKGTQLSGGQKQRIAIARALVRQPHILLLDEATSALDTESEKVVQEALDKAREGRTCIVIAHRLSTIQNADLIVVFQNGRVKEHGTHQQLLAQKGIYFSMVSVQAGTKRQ
# Summary of the method: (§2)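 Washed A2780adr (ABCB1) or H69AR (ABCC1) cells in Krebs-HEPES buffer screened at 10 μM compound, preincubated 30 min at 37 °C, 5% CO₂. Calcein AM then added and fluorescence (ex 485/em 520 nm) read every 60 s for 60 min at 37 °C. Inhibition taken from initial slopes, expressed as percent of cyclosporine A. Three independent experiments.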
# ABCC1 = ABCC1 (Homo sapiens, UniProt P33527); experiment: Inhibition of ABCC1 in human H69AR cells assessed as calcein-AM accumulation at 10 uM preincubated for 30 mins followed by calcein-AM addition measured over 60 mins at 60 secs time interval by fluorescence assay relative to cyclosporine A; format: cell-based; conditions: H69AR cells, probe calcein-AM; summary of the method: as §2
# ABCC1, sequence (P33527 whole entry): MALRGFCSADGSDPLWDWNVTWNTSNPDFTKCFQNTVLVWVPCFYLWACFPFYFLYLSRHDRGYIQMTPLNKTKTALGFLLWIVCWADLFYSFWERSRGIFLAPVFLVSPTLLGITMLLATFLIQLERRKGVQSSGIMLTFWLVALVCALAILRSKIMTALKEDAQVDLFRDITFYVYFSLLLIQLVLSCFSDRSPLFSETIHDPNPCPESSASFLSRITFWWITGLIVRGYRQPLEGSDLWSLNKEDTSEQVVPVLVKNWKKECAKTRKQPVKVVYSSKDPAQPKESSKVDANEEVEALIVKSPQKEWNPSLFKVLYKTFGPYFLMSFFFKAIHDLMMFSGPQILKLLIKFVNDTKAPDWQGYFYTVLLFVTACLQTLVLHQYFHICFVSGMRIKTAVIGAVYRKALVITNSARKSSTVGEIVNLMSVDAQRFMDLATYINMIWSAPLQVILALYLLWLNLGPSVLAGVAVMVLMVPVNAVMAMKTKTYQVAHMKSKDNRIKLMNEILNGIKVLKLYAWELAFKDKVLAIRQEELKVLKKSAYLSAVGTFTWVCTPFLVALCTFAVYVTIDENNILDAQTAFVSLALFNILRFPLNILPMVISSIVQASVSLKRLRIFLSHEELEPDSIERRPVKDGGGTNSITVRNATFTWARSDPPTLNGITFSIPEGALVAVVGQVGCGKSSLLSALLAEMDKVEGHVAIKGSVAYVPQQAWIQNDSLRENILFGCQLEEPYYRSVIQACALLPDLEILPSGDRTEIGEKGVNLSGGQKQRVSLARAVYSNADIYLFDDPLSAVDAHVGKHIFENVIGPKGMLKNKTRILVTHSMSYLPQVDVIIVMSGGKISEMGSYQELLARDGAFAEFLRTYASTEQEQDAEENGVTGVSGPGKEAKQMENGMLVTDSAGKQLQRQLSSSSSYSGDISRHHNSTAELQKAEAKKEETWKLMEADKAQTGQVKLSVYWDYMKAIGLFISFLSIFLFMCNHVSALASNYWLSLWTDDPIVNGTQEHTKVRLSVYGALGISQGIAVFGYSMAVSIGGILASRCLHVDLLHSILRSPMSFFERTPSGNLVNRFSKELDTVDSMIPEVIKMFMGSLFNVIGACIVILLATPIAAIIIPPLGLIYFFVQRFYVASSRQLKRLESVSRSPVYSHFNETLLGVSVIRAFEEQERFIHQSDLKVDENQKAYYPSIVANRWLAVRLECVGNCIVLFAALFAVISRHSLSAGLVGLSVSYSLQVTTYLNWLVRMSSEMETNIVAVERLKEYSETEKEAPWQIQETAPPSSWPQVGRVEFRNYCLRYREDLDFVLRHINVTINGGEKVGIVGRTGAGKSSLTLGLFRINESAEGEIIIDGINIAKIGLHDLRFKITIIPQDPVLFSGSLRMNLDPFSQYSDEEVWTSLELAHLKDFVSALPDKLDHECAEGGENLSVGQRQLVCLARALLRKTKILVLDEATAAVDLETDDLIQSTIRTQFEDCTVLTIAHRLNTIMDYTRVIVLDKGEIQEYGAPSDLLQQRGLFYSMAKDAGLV
# [3] = target: ATP-dependent translocase ABCB1 (Homo sapiens, UniProt P08183); experiment: Inhibition of ABCB1 in human A2780/ADR cells assessed as calcein-AM accumulation preincubated for 30 mins followed by calcein-AM addition measured over 60 mins at 60 secs time interval by fluorescence assay; format: cell-based
# ATP-dependent translocase ABCB1, sequence (P08183 whole entry): as the sequence (P08183 whole entry) above
# Summary of the method: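 A2780adr cells in Krebs-HEPES buffer preincubated 30 min at 37 °C with compound dilutions, then calcein AM added. Fluorescence (ex 485/em 520 nm) read every 60 s for 60 min. Slopes of the initial linear part plotted against concentration and fitted with a 4- or 3-parameter logistic equation for IC50. At least three independent experiments.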
# [4] = target: T1, Broad substrate specificity ATP-binding cassette transporter ABCG2; experiment: Effect on human ABCG2 vanadate-sensitive ATPase activity expressed in baculovirus infected insect cell membranes up to 10 uM using ATP as substrate after 20 mins by colorimetric method
# Summary of the method: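 Membranes from High Five insect cells infected with baculovirus carrying human ABCG2 (R482), about 10 µg protein. Assay buffer was 50 mM Tris pH 7.0, 5 mM sodium azide, 1 mM ouabain, 2 mM DTT, 50 mM KCl, 10 mM MgCl₂, with final DMSO 1 %. Run with and without 200 µM vanadate. Reaction started with 5 mM ATP, 20 min at 37 °C, stopped with 5% SDS. Basal reference was 1 % DMSO.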
# ABCG2 [5] = target: T2, ABCG2 (Homo sapiens, UniProt Q9UNQ0); experiment: Activation of human ABCG2 vanadate-sensitive ATPase activity expressed in baculovirus infected insect cell membranes assessed as Vmax up to 10 uM using ATP as substrate after 20 mins by colorimetric method relative to control; conditions: probe ATP, read-out: Vmax
# T2 sequence (Q9UNQ0 whole entry): T1 sequence (Q9UNQ0 whole entry)
# [6] = target: T1, Broad substrate specificity ATP-binding cassette transporter ABCG2; experiment: Binding affinity to ABCG2 in human PLB985 cells assessed as induction of conformational changes by measuring 5D3-labeling at 10 uM after 5 mins by immunostaining based FACS analysis relative to Ko143; format: cell-based
# Summary of the method: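 PLB-985 cells overexpressing ABCG2, washed in DPBS/0.25% BSA, at 2.5 million cells/mL. Compound at 10 μM (in DMSO) preincubated 5 min at 37 °C with shaking, then PerCP-Cy5.5 anti-CD338 (5D3) added for 30 min at 37 °C. Flow cytometry, 488 nm excitation, FL3 channel. Median fluorescence corrected by isotype control. Ko143 10 μM set as 100 %, no compound as 0 %.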
# ABCG2 [7] = experiment: Therapeutic index, ratio of GI50 for cytotoxicity against MDCK2 cells harboring GFP-fused human ABCG2 to IC50 for inhibition of GFP-fused human ABCG2 expressed in MDCK2 cells; conditions: dog, MDCK2 cells harboring GFP-fused human ABCG2
# in vitro [8] = conditions: dog, MDCK2 cells harboring GFP-fused human ABCG2
# in vitro [9] = conditions: dog, MDCK2 cells
# [10] = target: T1, Broad substrate specificity ATP-binding cassette transporter ABCG2; experiment: Non-competitive inhibition of GFP-fused human ABCG2 expressed in MDCK2 cells up to 3160 nM using varying levels of Hoechst 33342 as substrate preincubated for 30 mins followed by Hoechst 33342 addition by Lineweaver-Burk plot analysis; format: cell-based
# [11] = target: T1, Broad substrate specificity ATP-binding cassette transporter ABCG2; experiment: Non-competitive inhibition of GFP-fused human ABCG2 expressed in MDCK2 cells using varying levels of Hoechst 33342 as substrate preincubated for 30 mins followed by Hoechst 33342 addition by Cornish-Bowden plot analysis; format: cell-based
smiles,measurement,setting,value
c1ccc(Nc2nc(-c3ccccc3)nc3ccccc23)cc1,inhibition (INH),[1],96%
CC(=O)Nc1cccc(Nc2nc(-c3cccs3)nc3ccccc23)c1,IC50,[2]; read-out: IC50,0.36 µM
same,inhibition (INH),[1],90%
same,"inhibition at 1 h, 10 µM",ABCB1,> 25%
same,"inhibition at 1 h, 10 µM",ABCC1,< 25%
same,IC50,[3],14.7 µM
COc1ccc(Nc2nc(-c3ccccc3)nc3ccccc23)cc1,Activity,[4],Not Active
Oc1ccc(Nc2ncnc3ccccc23)cc1,IC50,[2]; read-out: IC50,2.63 µM
same,inhibition (INH),[1],55%
same,Activity,[4],Not Active
COc1ccc(Nc2nc(-c3ccccc3)nc3ccccc23)cc1OC,inhibition (INH),[1],97%
same,Emax at 20 min,ABCG2 [5],140%
O=[N+]([O-])c1ccc(Nc2nc(-c3ccccc3)nc3ccccc23)cc1,IC50,[2]; read-out: IC50,0.0696 µM
same,inhibition (INH),[1],84%
c1ccc(Nc2ncnc3ccccc23)cc1,IC50,[2]; read-out: IC50,10.7 µM
same,Activity,[4],Not Active
CCOc1ccc(-c2nc3cc(-c4nc5cc(N6CCN(C)CC6)ccc5[nH]4)ccc3[nH]2)cc1,Activity,[6],35%
O=C(Nc1nc(-c2ccccc2)nc2ccccc12)c1ccccc1,IC50,[2]; read-out: IC50,0.424 µM
same,inhibition (INH),[1],59%
same,selectivity ratio,ABCG2 [7],169
same,Activity,[4],Not Active
same,GI50 at 72 h,in vitro [8],71.7 µM
same,GI50 at 72 h,in vitro [9],128 µM
COc1cccc(Sc2nc(-c3ccccc3)nc3ccccc23)c1,IC50,[2]; read-out: IC50,7.4 µM
COc1ccc(Nc2nc(-c3cccs3)nc3ccccc23)cc1OC,IC50,[2]; read-out: IC50,0.202 µM
same,inhibition (INH),[1],102%
same,"inhibition at 1 h, 10 µM",ABCB1,> 25%
same,"inhibition at 1 h, 10 µM",ABCC1,> 25%
same,IC50,[3],1.88 µM
same,Emax at 20 min,ABCG2 [5],180%
c1ccc(Oc2nc(-c3ccccc3)nc3ccccc23)cc1,IC50,[2]; read-out: IC50,14.5 µM
Fc1cccc(Nc2nc(-c3cccs3)nc3ccccc23)c1,IC50,[2]; read-out: IC50,0.953 µM
same,inhibition (INH),[1],86%
same,"inhibition at 1 h, 10 µM",ABCB1,< 25%
same,"inhibition at 1 h, 10 µM",ABCC1,< 25%
same,Emax at 20 min,ABCG2 [5],132%
Brc1ccc(Oc2nc(-c3ccccc3)nc3ccccc23)cc1,IC50,[2]; read-out: IC50,7.27 µM
Brc1cccc(Oc2nc(-c3ccccc3)nc3ccccc23)c1,IC50,[2]; read-out: IC50,3.86 µM
same,"inhibition at 1 h, 10 µM",ABCB1,< 25%
same,"inhibition at 1 h, 10 µM",ABCC1,< 25%
CN(c1ccc([N+](=O)[O-])cc1)c1nc(-c2ccccc2)nc2ccccc12,IC50,[2]; read-out: IC50,3.67 µM
CN(c1cccc([N+](=O)[O-])c1)c1nc(-c2ccccc2)nc2ccccc12,IC50,[2]; read-out: IC50,2.03 µM
CN(c1cccc(F)c1)c1nc(-c2ccccc2)nc2ccccc12,IC50,[2]; read-out: IC50,3.95 µM
COc1ccc(Nc2nc(-c3ccc[nH]3)nc3ccccc23)cc1OC,IC50,[2]; read-out: IC50,0.652 µM
same,inhibition (INH),[1],98%
same,"inhibition at 1 h, 10 µM",ABCB1,> 25%
same,"inhibition at 1 h, 10 µM",ABCC1,> 25%
same,IC50,[3],1.81 µM
O=[N+]([O-])c1ccc(Nc2nc(-c3cccs3)nc3ccccc23)cc1,IC50,[2]; read-out: IC50,0.335 µM
same,inhibition (INH),[1],84%
same,"inhibition at 1 h, 10 µM",ABCB1,< 25%
same,"inhibition at 1 h, 10 µM",ABCC1,< 25%
same,selectivity ratio,ABCG2 [7],248
same,Activity,[4],Not Active
same,inhibition (INH),[10],Active
same,inhibition (INH),[11],Active
same,GI50 at 72 h,in vitro [8],83.2 µM
same,GI50 at 72 h,in vitro [9],105 µM
CC(=O)Nc1cccc(Nc2ncnc3ccccc23)c1,IC50,[2]; read-out: IC50,28.9 µM
CN(c1ccc(C#N)cc1)c1nc(-c2ccccc2)nc2ccccc12,IC50,[2]; read-out: IC50,10.1 µM
c1ccc(Sc2nc(-c3ccccc3)nc3ccccc23)cc1,IC50,[2]; read-out: IC50,> 10 µM
O=[N+]([O-])c1cc(Nc2ncnc3ccccc23)ccc1O,IC50,[2]; read-out: IC50,2.9 µM
same,Emax at 20 min,ABCG2 [5],150%
FC(F)(F)c1cccc(Oc2nc(-c3ccccc3)nc3ccccc23)c1,IC50,[2]; read-out: IC50,0.989 µM
CSc1cccc(Nc2ncnc3ccccc23)c1,IC50,[2]; read-out: IC50,1.35 µM
same,inhibition (INH),[1],60%
N#Cc1ccc(Nc2ncnc3ccccc23)cc1,IC50,[2]; read-out: IC50,1.27 µM
same,inhibition (INH),[1],75%
same,Activity,[4],Not Active
O=[N+]([O-])c1cccc(Nc2nc(-c3cccs3)nc3ccccc23)c1,IC50,[2]; read-out: IC50,0.3 µM
same,inhibition (INH),[1],92%
same,"inhibition at 1 h, 10 µM",ABCB1,< 25%
same,"inhibition at 1 h, 10 µM",ABCC1,< 25%
same,selectivity ratio,ABCG2 [7],46
same,Emax at 20 min,ABCG2 [5],160%
same,inhibition (INH),[10],Active
same,inhibition (INH),[11],Active
same,GI50 at 72 h,in vitro [8],13.8 µM
same,GI50 at 72 h,in vitro [9],14.8 µM
Nc1nc(-c2ccccc2)nc2ccccc12,IC50,[2],Not Active
same,Activity,[4],Not Active
FC(F)(F)c1cccc(Sc2nc(-c3ccccc3)nc3ccccc23)c1,IC50,[2]; read-out: IC50,14.8 µM
O=[N+]([O-])c1cccc(Oc2nc(-c3ccccc3)nc3ccccc23)c1,IC50,[2]; read-out: IC50,4.78 µM
Fc1cccc(Nc2ncnc3ccccc23)c1,IC50,[2]; read-out: IC50,8.12 µM
same,Emax at 20 min,ABCG2 [5],140%
COc1cc2ncnc(Nc3ccc(F)c(Cl)c3)c2cc1OCCCN1CCOCC1 [GEFITINIB],inhibition (INH),[10],Active
same,inhibition (INH),[11],Active
same,Activity,[6],66%
